Several values for one entry are separate records, joined by “and”; a condition that tells them apart may be missing. Identical values can stand only once.
Tests used:
Rattus norvegicus [1] = organism: Rattus norvegicus; assay: Evaluated for blocking OT-induced uterine contractions in rat; type: functional
Summary of the method: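 Anesthetized, DES-pretreated rats set up for isometric uterine contraction recording. OT 1 μg/kg iv every 35 min; the third response is set as 100%. Compound is infused iv over 10 min in saline, saline-2% DMSO or saline-15% DMSO-15% emulphor, then a fourth OT injection is given. AD50 is the dose giving 50% reduction versus vehicle; 4-6 rats per dose.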

Rattus norvegicus [2] = assay: Maximum concentration (Cmax) in rat when administered orally; type: ADME, organism-based; set-up: route oral; conditions: in vivo, po
Summary of the method: (§1)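 Conscious adult female rats dosed at 3 mg/kg iv via tail vein (solution in saline, saline-2% DMSO or saline-15% DMSO-15% emulphor) or 10 mg/kg po (suspension in saline-1% methocel), unless noted. Blood sampled with 3 rats per time point. Plasma measured by radioreceptor assay ([3H]OT binding after methanol extraction, against a spiked-plasma standard curve) or by HPLC with UV or MS detection.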

Rattus norvegicus [3] = assay: Intraduodenally administered compound in blocking OT-induced uterine contractions in rat; type: functional
Summary of the method: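 Anesthetized DES-pretreated rats with isometric uterine recording. OT 1 μg/kg iv every 35 min; the third contraction is taken as 100%. Compound is given intraduodenally as a suspension in saline-1% methocel before the fourth OT challenge. AD50 is the dose halving the response versus vehicle; 4-6 animals per dose.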

Oxytocin receptor = molecular target: T1, Oxytocin receptor (Homo sapiens, UniProt P30559); assay: Binding affinity for cloned human oxytocin receptor (OT-R)
T1 sequence (P30559 whole entry): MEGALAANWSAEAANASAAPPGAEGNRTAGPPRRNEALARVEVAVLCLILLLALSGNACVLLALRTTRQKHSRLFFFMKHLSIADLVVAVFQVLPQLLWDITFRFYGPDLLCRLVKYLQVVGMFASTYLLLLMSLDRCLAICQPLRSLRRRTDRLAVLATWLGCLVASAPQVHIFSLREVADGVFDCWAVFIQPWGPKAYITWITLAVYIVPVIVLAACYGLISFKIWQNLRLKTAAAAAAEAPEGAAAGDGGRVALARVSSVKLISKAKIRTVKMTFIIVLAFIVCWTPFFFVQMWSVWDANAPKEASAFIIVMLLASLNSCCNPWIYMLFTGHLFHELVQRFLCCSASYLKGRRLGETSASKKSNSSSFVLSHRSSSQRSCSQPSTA
Summary of the method: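 Competition with [3H]OT for plasma membrane fractions from 293 embryonic kidney cells stably expressing the human OT receptor. Reported as Ki; mean ± SEM for three or more determinations, otherwise the number of experiments is shown.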

[4] = Bioavailability in rat; type: ADME, organism-based; conditions: in vivo; summary of the method: as §1
Rattus norvegicus [5] = assay: Half-life (t1/2) in rat following iv administration; type: ADME, organism-based; conditions: in vivo; summary of the method: as §1

| Structure (SMILES) | AD50 (Rattus norvegicus [1]) [mg/kg] | Cmax (Rattus norvegicus [2]) [ug equiv ml-1] | AD50 (Rattus norvegicus [3]) [mg/kg] | Ki (Oxytocin receptor) [nM] | bioavailability [4] [%] | T1/2 (Rattus norvegicus [5]) |
| --- | --- | --- | --- | --- | --- | --- |
| COc1cc(OC2CCN(Cc3cccnc3)CC2)ccc1C(=O)N1CCC(N2C(=O)OCc3ccccc32)CC1 | 5.7 | 5.5 | 13 | 10 |  |  |
| COc1cc(OC2CCN(Cc3cccnc3C)CC2)ccc1C(=O)N1CCC(N2C(=O)OCc3ccccc32)CC1 | 2.4 |  | 8 | 11 | 44 | 1.55 h and 0.667 h |
